From ChEMBL document CHEMBL1123137 (J Med Chem, 1985)

What was measured:
Albumin = Albumin (Bos taurus, UniProt P02769); experiment: Serum albumin binding; settings: cattle
In short: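 Affinity for bovine serum albumin measured by Hummel–Dreyer method adapted for HPLC. Samples of BSA (0.25–2 g/dL) with 25 μM analogue in 0.1 M NaH2PO4, pH 7.4, were applied to an Aquapore OH-100 column equilibrated with 25 μM analogue in the same buffer. Effluent absorbance was read at 254 nm. Duplicate estimates were made at each of two BSA concentrations, usually 1 and 2 g/dL.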

[1] = HPLC capacity factor (k'); type: ADME
[2] = target: Adenosine receptor A2a (Canis lupus familiaris) (UniProt P11617); experiment: Molar potency ratio was evaluated
[3] = Molar potency ratio was evaluated at 27 uM
[4] = Molar potency ratio was evaluated at 50 uM
[5] = Ionisation constant (pKa); type: physicochemical
[6] = Molar potency ratio was evaluated at 35 uM
[7] = Molar potency ratio was evaluated at 47 uM
[8] = Molar potency ratio was evaluated at 46 uM
[9] = Molar potency ratio was evaluated at 37 uM
[10] = Maximum increase in coronary flow (percent) of N6-modified adenosines at 27 uM
[11] = Molar potency ratio was evaluated at 107 uM
[12] = Molar potency ratio was evaluated at 18 uM
[13] = Molar potency ratio was evaluated at 61 uM

Chain of Albumin (P02769 whole entry): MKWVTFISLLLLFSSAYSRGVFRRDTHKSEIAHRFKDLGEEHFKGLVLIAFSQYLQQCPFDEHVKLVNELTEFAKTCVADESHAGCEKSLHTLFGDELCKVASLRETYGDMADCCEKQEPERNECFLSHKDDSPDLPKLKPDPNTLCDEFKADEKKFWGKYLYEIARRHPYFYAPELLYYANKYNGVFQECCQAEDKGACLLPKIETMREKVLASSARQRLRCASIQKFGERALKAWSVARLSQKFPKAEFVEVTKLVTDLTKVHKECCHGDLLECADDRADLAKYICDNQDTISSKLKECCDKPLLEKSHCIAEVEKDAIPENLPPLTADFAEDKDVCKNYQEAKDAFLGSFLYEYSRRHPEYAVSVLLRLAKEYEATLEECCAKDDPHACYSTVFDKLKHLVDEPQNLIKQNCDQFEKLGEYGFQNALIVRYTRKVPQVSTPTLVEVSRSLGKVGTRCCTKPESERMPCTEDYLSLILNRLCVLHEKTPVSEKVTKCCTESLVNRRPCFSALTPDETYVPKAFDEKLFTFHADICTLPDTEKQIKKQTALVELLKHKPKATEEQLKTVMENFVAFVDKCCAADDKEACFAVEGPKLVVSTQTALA
Chain of Adenosine receptor A2a (Canis lupus familiaris) (P11617 whole entry, looked up): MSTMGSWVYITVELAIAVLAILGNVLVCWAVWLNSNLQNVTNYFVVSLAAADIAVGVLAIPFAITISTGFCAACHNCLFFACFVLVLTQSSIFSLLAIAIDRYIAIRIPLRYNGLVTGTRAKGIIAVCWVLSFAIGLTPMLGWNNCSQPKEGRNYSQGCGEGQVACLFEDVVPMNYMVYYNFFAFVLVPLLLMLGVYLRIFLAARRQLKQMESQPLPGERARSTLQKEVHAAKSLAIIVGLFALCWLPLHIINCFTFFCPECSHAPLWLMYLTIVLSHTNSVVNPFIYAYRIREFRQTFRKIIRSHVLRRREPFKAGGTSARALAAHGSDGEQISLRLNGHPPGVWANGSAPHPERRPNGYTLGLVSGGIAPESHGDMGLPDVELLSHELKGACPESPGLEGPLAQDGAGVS

Compound: CC(C)Nc1ncnc2c1ncn2[C@@H]1O[C@H](CO)[C@@H](O)[C@H]1O
- Amount bound (Albumin): 0.41 M/g
- k' [1]: 0.54
- MPR [2]: 0.71

Compound: OC[C@H]1OC(n2cnc3c(NCC4CCCCC4)ncnc32)[C@H](O)[C@@H]1O (stereo partly drawn)
- Amount bound (Albumin): 7.1 M/g
- k' [1]: 4.67
- MPR [2]: 0.14

Compound: OC[C@H]1OC(n2cnc3c(NC45C[C@H]6C[C@@H](C4)C[C@@H](C5)C6)ncnc32)[C@H](O)[C@@H]1O (stereo partly drawn)
- MPR [3]: 0
- k' [1]: 19.6

Compound: CC(C)(CCc1ccccc1)Nc1ncnc2c1ncn2C1O[C@H](CO)[C@@H](O)[C@H]1O (stereo partly drawn)
- MPR [4]: 4%
- k' [1]: 18.7

Compound: CCCCNc1ncnc2c1ncn2[C@@H]1O[C@H](CO)[C@@H](O)[C@H]1O
- Amount bound (Albumin): 1.06 M/g
- k' [1]: 1.59
- MPR [2]: 0.38

Compound: OC[C@H]1O[C@@H](n2cnc3c(NC4CC5CCC4C5)ncnc32)[C@H](O)[C@@H]1O (stereo in doubt; 58)
- Amount bound (Albumin): 2.09 M/g
- k' [1]: 2.64

Compound: CC(CC1CCCCC1)Nc1ncnc2c1ncn2C1O[C@H](CO)[C@@H](O)[C@H]1O (stereo partly drawn)
- Amount bound (Albumin): 19.3 M/g
- k' [1]: 8.92
- MPR [2]: 0.15

Compound: OC[C@H]1O[C@@H](n2cnc3c(NC4CCCCC4)ncnc32)[C@H](O)[C@@H]1O
- Amount bound (Albumin): 1.3 M/g
- k' [1]: 2.12

Compound: CC[C@H](C)Nc1ncnc2c1ncn2C1O[C@H](CO)[C@@H](O)[C@H]1O (single isomer, unassigned)
- Amount bound (Albumin): 0.53 M/g
- k' [1]: 0.96
- MPR [2]: 2.6

Compound: C[C@H](Cc1ccccc1)Nc1ncnc2c1ncn2[C@@H]1O[C@H](CO)[C@@H](O)[C@H]1O [(R)-PIA]
- k' [1]: 2.57
- pKa [5]: 3.4

Compound: CC(C)(C)Nc1ncnc2c1ncn2C1O[C@H](CO)[C@@H](O)[C@H]1O (stereo partly drawn)
- k' [1]: 2.44
- MPR [6]: 7%

Compound: CCC(C)(C)Nc1ncnc2c1ncn2C1O[C@H](CO)[C@@H](O)[C@H]1O (stereo partly drawn)
- k' [1]: 4.28
- MPR [7]: 12%

Compound: C[C@@H](Nc1ncnc2c1ncn2[C@@H]1O[C@H](CO)[C@@H](O)[C@H]1O)c1ccccc1
- k' [1]: 1.64
- pKa [5]: 3.3
- MPR [2]: 0.52

Compound: CC(C)C(Nc1ncnc2c1ncn2C1O[C@H](CO)[C@@H](O)[C@H]1O)C(C)C (stereo partly drawn)
- Amount bound (Albumin): 2.97 M/g
- k' [1]: 1
- MPR [2]: 0.75

Compound: OC[C@H]1O[C@@H](n2cnc3c(NC4CCCCCC4)ncnc32)[C@H](O)[C@@H]1O
- Amount bound (Albumin): 3.4 M/g
- k' [1]: 4.04
- MPR [2]: 0.18

Compound: CC(C)CNc1ncnc2c1ncn2C1O[C@H](CO)[C@@H](O)[C@H]1O (stereo partly drawn)
- Amount bound (Albumin): 0.74 M/g
- k' [1]: 1
- MPR [2]: 0.75

Compound: CC1(Nc2ncnc3c2ncn3C2O[C@H](CO)[C@@H](O)[C@H]2O)CCCCC1 (stereo partly drawn)
- MPR [8]: 5%
- k' [1]: 9.29

Compound: OC[C@H]1O[C@@H](n2cnc3c(NCCc4ccccc4)ncnc32)[C@H](O)[C@@H]1O
- k' [1]: 1.77
- pKa [5]: 3.6
- MPR [2]: 2

Compound: CC1(C)C2CCC(CNc3ncnc4c3ncn4C3O[C@H](CO)[C@@H](O)[C@H]3O)C1C2 (stereo partly drawn)
- k' [1]: 21
- MPR [9]: 8%

Compound: CCC(CC)Nc1ncnc2c1ncn2C1O[C@H](CO)[C@@H](O)[C@H]1O (stereo partly drawn)
- Amount bound (Albumin): 0.78 M/g
- k' [1]: 1.64
- pKa [5]: 3.3
- MPR [2]: 4

Compound: CC(C)(Nc1ncnc2c1ncn2C1O[C@H](CO)[C@@H](O)[C@H]1O)c1ccccc1 (stereo partly drawn)
- k' [1]: 4.45
- max coronary flow increase [10]: 7%

Compound: OC[C@H]1OC(n2cnc3c(OCCc4ccccc4)ncnc32)[C@H](O)[C@@H]1O (stereo partly drawn)
- k' [1]: 2.36
- MPR [11]: 9%

Compound: OCCNc1ncnc2c1ncn2C1O[C@H](CO)[C@@H](O)[C@H]1O (stereo partly drawn)
- Amount bound (Albumin): 0.53 M/g
- k' [1]: 0.14
- MPR [2]: 0.14

Compound: OC[C@H]1OC(n2cnc3c(NC4C5C[C@H]6C[C@@H](C5)C[C@@H]4C6)ncnc32)[C@H](O)[C@@H]1O (stereo partly drawn)
- k' [1]: 12.2
- MPR [12]: 0

Compound: OC[C@H]1O[C@@H](n2cnc3c(NC4CCCCCCC4)ncnc32)[C@H](O)[C@@H]1O
- Amount bound (Albumin): 10.1 M/g
- k' [1]: 8.8
- MPR [9]: 12%

Compound: OC[C@H]1OC(n2cnc3c(NC(c4ccccc4)c4ccccc4)ncnc32)[C@H](O)[C@@H]1O (stereo partly drawn)
- MPR [13]: 27%
- k' [1]: 6.11

Compound: CC[C@@H](C)Nc1ncnc2c1ncn2[C@@H]1O[C@H](CO)[C@@H](O)[C@H]1O
- Amount bound (Albumin): 0.36 M/g
- k' [1]: 0.89
- pKa [5]: 3.7
- MPR [2]: 0.88

Compound: CCCC(CCC)Nc1ncnc2c1ncn2C1O[C@H](CO)[C@@H](O)[C@H]1O (stereo partly drawn)
- Amount bound (Albumin): 7.1 M/g
- k' [1]: 5.57
- MPR [2]: 0.81
